According to PubChem BioAssay AID588478 (ICCB-Longwood Screening Facility, Harvard Medical School, 2011):
In all, about 330,000 compounds went through this assay and about 1,100 (0.33%) were called active.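 The calls were made as follows: active = mean inhibition over replicate wells above about 20% (limit read from the data); inactive = the rest.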 Only a selection was taken, and actives are over-represented in it overall.

biological target: Ubiquitin carboxyl-terminal hydrolase isozyme L5 (Homo sapiens) (UniProt Q9Y5K5); assay: proteasome-bound UCH37 DUB activity blockers – biochemical, Ub-AMC cleavage, fluorescence, primary screen (AID 588478); conditions: purified proteasome/UCH37, Ub-AMC cleavage fluorescence; stronger effect = higher value; concentration not given here;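 also: 0% = compound-free wells with enzyme and 100% = wells lacking proteasome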
Summary of the method: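 Test system – human UCH37 enzyme supplied as purified proteasome complex · Incubation – 30 min preincubation with enzyme, 25 min cleavage at room temperature · Detection – AMC fluorescence from Ub-AMC cleavage, excitation 355 nm, emission 460 nm · Benchmarks – no-proteasome wells (full inhibition) and compound-free wells (no inhibition)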

Sequence of Ubiquitin carboxyl-terminal hydrolase isozyme L5 (Homo sapiens) (Q9Y5K5 whole entry, looked up): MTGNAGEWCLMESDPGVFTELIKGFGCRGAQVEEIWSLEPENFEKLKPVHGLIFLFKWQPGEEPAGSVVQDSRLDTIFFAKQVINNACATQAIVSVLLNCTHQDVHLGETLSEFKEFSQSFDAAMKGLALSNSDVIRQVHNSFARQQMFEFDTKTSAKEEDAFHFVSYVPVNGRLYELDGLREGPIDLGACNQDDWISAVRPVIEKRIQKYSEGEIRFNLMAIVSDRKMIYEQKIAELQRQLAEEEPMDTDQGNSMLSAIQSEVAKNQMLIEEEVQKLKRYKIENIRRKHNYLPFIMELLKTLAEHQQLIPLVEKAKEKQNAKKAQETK

Q: How did the inhibition turn out when `O=C(O)C(c1ccccc1)N1C(=O)/C(=C\c2ccc(-c3cccc(Cl)c3)o2)SC1=S` (stereo not drawn) was run?
A: The inhibition was 37.5% (active).

Q: With `COc1ccccc1C=NNc1cc(C)nc2ccc(C)cc12` as the molecule, how does the inhibition read?
A: Its inhibition is -45.9% (inactive).

Q: Which inhibition does the source give for `N#C/C(=C/c1ccc(N2CCOCC2)o1)C(=O)N1CCOCC1` here?
A: Its inhibition is 33.4% (active).

Q: For `CON=CCc1oc(=O)c(NC(=O)c2ccccc2)cc1C(=O)OC`, which inhibition is on record?
A: Its inhibition is 1.47% (inactive).

Q: Which inhibition does the source give for `COc1ccc(S(=O)(=O)/N=C2\C=C(NS(=O)(=O)c3ccccc3)C(=O)c3ccccc32)cc1` here?
A: Its inhibition is 39.6% (active).

Q: Which inhibition does the source give for `CCOC(=O)N1CCN(C(=O)C(C)NC(=O)c2ccco2)CC1` (stereo not drawn) here?
A: Its inhibition is 1.14% (inactive).

Q: With `CC(C)(C)c1ccc(C=NNC(=S)Nc2cccnc2)cc1` as the molecule, how does the inhibition read?
A: The inhibition was 2.4% (inactive).

Q: How did the inhibition turn out when `O=C(CN1CCN(C(=O)c2ccco2)CC1)Nc1ccc2c(c1)OCO2` was run?
A: The inhibition was 1.43% (inactive).

Q: How did the inhibition turn out when `COc1cc(C=NN(C)C)ccc1OC(=O)c1cccs1` was run?
A: The inhibition was 0.992% (inactive).

Q: `CCOC(=O)C1=C(C)N=c2sc(=Cc3ccncc3)c(=O)n2C1c1ccc2c(c1)OCO2` (stereo not drawn) was tested. Which inhibition did it give?
A: Its inhibition is -0.871% (inactive).

Q: For `CCCCCCCCn1c2c(c(=N)c3c1CCC3)CCCC2`, which inhibition is on record?
A: Its inhibition is 25.7% (active).

Q: For `CCCS(=O)(=O)N1CCC(C(=O)NCCCN(C)Cc2ccccc2)CC1`, which inhibition is on record?
A: Its inhibition is -3.1% (inactive).

Q: `COc1cccc(C=NNC(=S)NC2CC3CCC2C3)c1OC` (stereo not drawn) was tested. Which inhibition did it give?
A: The inhibition was 2.43% (inactive).

Q: Which inhibition does the source give for `O=C(NN=Cc1cc2cc3c(cc2nc1Cl)OCO3)c1ccncc1` here?
A: The inhibition was -62.6% (inactive).

Q: Which inhibition does the source give for `COc1ccccc1Oc1ccc(N/C=C2/CCCC2=O)cc1` here?
A: Its inhibition is 3.61% (inactive).

Q: For `COC1=C(N2CCOCC2)C(=O)c2ccccc2C1=O`, which inhibition is on record?
A: The inhibition was 33.9% (active).

Q: Which inhibition does the source give for `Cc1ccc2nc(C(Cl)(Cl)Cl)nc(NN=Cc3ccc([N+](=O)[O-])cc3)c2c1` here?
A: The inhibition was -0.00251% (inactive).

Q: `CN(Cc1ccccc1)C(=O)c1cccc(C(=O)N(C)Cc2ccccc2)c1` was tested. Which inhibition did it give?
A: The inhibition was 0.499% (inactive).

Q: How did the inhibition turn out when `CNC(=O)C(C#N)=c1sc(=CC(=O)OC)c(=O)n1-c1ccccc1` was run?
A: Its inhibition is 3.97% (inactive).

Q: `Cc1ccccc1OCC(=O)NN=C1CCOc2c(C)cccc21` was tested. Which inhibition did it give?
A: The inhibition was -0.822% (inactive).

Q: `CC(C)N(C(=O)CSc1nc(COc2ccccc2)nc2ccccc12)C(C)C` was tested. Which inhibition did it give?
A: Its inhibition is 2.03% (inactive).

Q: `Cc1ccc(C=NNC(=O)c2cc([N+](=O)[O-])cc([N+](=O)[O-])c2)o1` was tested. Which inhibition did it give?
A: The inhibition was 5.25% (inactive).

Q: With `CC1(OC(=O)CCc2ccccc2)C(=O)C=C2C=C(c3ccc(C#N)cc3)N(CCc3ccccn3)C=C2C1=O` (stereo not drawn) as the molecule, how does the inhibition read?
A: The inhibition was 0.0366% (inactive).

Q: For `CCCC=NNc1nnc(Cc2ccc(OC)c(OC)c2)c(=O)[nH]1`, which inhibition is on record?
A: The inhibition was 2.12% (inactive).

Q: With `CN(C)c1nc(NN=Cc2c[nH]c3ccccc23)nc(N2CCOCC2)n1` as the molecule, how does the inhibition read?
A: Its inhibition is 5.58% (inactive).

Q: `Cc1ccc(Nc2cc(C)nc3c(C)ccc([N+](=O)[O-])c23)cc1` was tested. Which inhibition did it give?
A: The inhibition was 42.3% (active).

Q: How did the inhibition turn out when `O=C(O)c1ccc2c(c1)C(=O)N(c1ccc(/C=C/C(=O)c3ccccc3)cc1)C2=O` was run?
A: Its inhibition is 8.59% (inactive).

Q: How did the inhibition turn out when `COc1ccc(Br)cc1C=Nn1c(COc2ccccc2)n[nH]c1=S` was run?
A: The inhibition was 3.72% (inactive).

Q: `Cc1ccc(NC(=O)Nc2cccnc2)cc1` was tested. Which inhibition did it give?
A: The inhibition was 0.429% (inactive).

Q: `Cc1[nH]c2ccccc2c1/C=C(/C#N)C(=O)NC(C)C` was tested. Which inhibition did it give?
A: Its inhibition is 11.3% (inactive).

Q: Which inhibition does the source give for `O=C(CCCCO)CCCCCCCCC1NC(CO)C(O)C1O[C@@H]1OC(CO)C(O)C(O)C1O` (stereo partly drawn) here?
A: The inhibition was 1.76% (inactive).

Q: How did the inhibition turn out when `CC(C)(C)c1ccc(OCc2ccc(C(=O)NN=C3CC4CC=CC34)cc2)cc1` (stereo not drawn) was run?
A: The inhibition was 2.62% (inactive).

Q: For `O=C(Cc1ccccc1)NNC(=O)C1CCN(c2ncccn2)CC1`, which inhibition is on record?
A: The inhibition was -5.78% (inactive).

Q: Which inhibition does the source give for `CN(C)/C=C(\C#N)C(=O)NN=Cc1ccccc1` here?
A: Its inhibition is 6.55% (inactive).

Q: How did the inhibition turn out when `Cc1nnsc1C(=O)NN=Cc1ccccc1` was run?
A: The inhibition was -1.09% (inactive).

Q: How did the inhibition turn out when `CC(OC(=O)c1c(F)cccc1F)C(=O)NCCC1=CCCCC1` (stereo not drawn) was run?
A: The inhibition was 29% (active).

Q: `O=C(CNC(=O)c1ccncc1)NN=Cc1cccc([N+](=O)[O-])c1` was tested. Which inhibition did it give?
A: The inhibition was 1.21% (inactive).

Q: `Nc1nonc1C(=O)NN=Cc1ccc(-c2cccc([N+](=O)[O-])c2)o1` was tested. Which inhibition did it give?
A: Its inhibition is 9.92% (inactive).

Q: `Nc1c(Cl)cc(-c2csc(N3CCCC3c3nc4cc(Cl)c(Cl)cc4n3CCOCCO)n2)cc1Cl` (stereo not drawn) was tested. Which inhibition did it give?
A: The inhibition was 28% (active).

Q: How did the inhibition turn out when `CCC1SC(C)CC(=NNC(N)=O)C1C` (stereo not drawn) was run?
A: Its inhibition is 1.74% (inactive).

Q: `Cc1ccc(S(=O)(=O)/N=S(\C)C(C)C)cc1` (stereo not drawn) was tested. Which inhibition did it give?
A: The inhibition was 0.621% (inactive).

Q: With `CCOC(=O)c1cccc(NC(=O)CCn2nnc3ccccc32)c1` as the molecule, how does the inhibition read?
A: The inhibition was 0.741% (inactive).

Q: Which inhibition does the source give for `CC1(C)CC(=O)CC(=NNC(=O)c2ccc(-c3ccccc3)cc2)C1` here?
A: The inhibition was 3.09% (inactive).
